# Published values gathered from unrelated publications.
# Each line is one published result; the experiments were not run side by side.
# Organism: Plasmodium falciparum
# Observed: parasite growth
SMILES,method,strain,time,notes,IC50
N=C(CC(O)c1cc2c(F)cc(F)cc2c2cc(C(F)(F)F)ccc12)Nc1ccc(Br)cc1 (stereo not drawn),ELISA,3D7,72 h,blood stage,6.1 nM
Cc1[nH]c(/C=C2\N=C(c3ccc[nH]3)C3=C2OCCO3)cc1Cc1ccc(OC(F)(F)F)cc1,SYBR Green,D6,72 h,blood stage,30.3 nM
CCCCCCOc1ccc2c(=O)c3c([nH]c2c1)CCCC3,SYBR Green,D6,72 h,blood stage,0.447 nM
CC(C)(C)CC(C)(C)c1ccc(O)c(Cc2ccc(Cl)cc2Cl)c1,,NF54,,blood stage,16300 nM
N=C(CC(O)c1nc2ccccc2c2ccc(Cl)cc12)Nc1ccc(F)cc1 (stereo not drawn),ELISA,3D7,72 h,blood stage,18.7 nM
CN(Cc1cnc2nc(N)nc(N)c2n1)c1ccc(C(=O)N[C@@H](CCC(=O)O)C(=O)O)cc1,,NF54,,blood stage,51.5 nM
CCC1=C(CC)/C(=C/c2[nH]c(Cc3ccc(Cl)cc3)cc2Cc2ccc(Cl)cc2)N=C1c1ccc[nH]1,SYBR Green,D6,72 h,blood stage,79.6 nM
N=C(CC(O)c1nc2ccccc2c2ccccc12)Nc1ccc(F)cc1 (stereo not drawn),ELISA,3D7,72 h,blood stage,123 nM
COc1ccc2cc1Oc1ccc(cc1)C[C@H]1c3c(cc4c(c3Oc3cc5c(cc3OC)CCN(C)[C@@H]5C2)OCO4)CCN1C,,NF54,,blood stage,188 nM
CC1=C(C)/C(=C/c2cc(Cc3ccc(Cl)cc3)c(C)[nH]2)N=C1c1ccc[nH]1,SYBR Green,D6,72 h,blood stage,602 nM
Cc1ccc(N(c2ccc(NC(=O)CN(C)c3ccccc3N3CCCC3=O)cc2)C(C)C)cc1,SYBR Green,DD2,,blood stage,2.74 nM
CC[C@H](CC[C@@H](C)[C@H]1CC[C@H]2[C@@H]3CC=C4C[C@@H](O)CC[C@]4(C)[C@H]3CC[C@]12C)C(C)C,SYBR Green,3D7,48 h,blood stage,9.29 µg/mL
N=C(CC(O)c1nc2cc(F)ccc2c2ccc(F)cc12)Nc1ccc(F)cc1 (stereo not drawn),ELISA,DD2,72 h,"drug-resistant strain, blood stage",936 nM
CCC1=C(CC)/C(=C/c2cc(Cc3ccc(OC(F)(F)F)cc3)c(C)[nH]2)N=C1c1ccc[nH]1,SYBR Green,D6,72 h,blood stage,265 nM
CO[C@H]1/C=C/O[C@@]2(C)Oc3c(C)c(O)c4c(O)c(c(/C=N/N5CCN(C)CC5)c(O)c4c3C2=O)NC(=O)/C(C)=C\C=C\[C@H](C)[C@H](O)[C@@H](C)[C@@H](O)[C@@H](C)[C@H](OC(C)=O)[C@@H]1C,,NF54,,blood stage,900 nM
